Laboratory results taken from ChEMBL document CHEMBL3244078, “Synthesis and antihypertensive activity of novel 3-hydrazino-5-phenyl-1,2,4-triazines” (J Med Chem, 1979).
Calls of active or inactive are those of the source. The calls are words filed in the database; no cut-off is given here.

Legend:
Rattus norvegicus [1] = assay: Antihypertensive activity in spontaneously hypertensive rat assessed as drop in mean systolic blood pressure at 100 mg/kg, po after 4 hrs by tail cuff method relative to vehicle-treated control; assay type: functional, Artery
Rattus norvegicus [2] = assay: Antihypertensive activity in spontaneously hypertensive rat assessed as drop in mean systolic blood pressure at 100 mg/kg, po after 24 hrs by tail cuff method relative to vehicle-treated control; assay type: functional, Artery
Rattus norvegicus [3] = assay: Antihypertensive activity in spontaneously hypertensive rat assessed as drop in mean systolic blood pressure at 100 mg/kg, po followed by second dosing at 24 hrs measured after 28 hrs by tail cuff method relative to vehicle-treated control; assay type: functional, Artery
Rattus norvegicus [4] = assay: Antihypertensive activity in spontaneously hypertensive rat assessed as drop in mean systolic blood pressure at 100 mg/kg, po followed by second dosing at 24 hrs measured after 48 hrs by tail cuff method relative to vehicle-treated control; assay type: functional, Artery
[5] = Toxicity in ip dosed CF-1 mouse after 48 hrs; details: in vivo
Rattus norvegicus [6] = assay: Antihypertensive activity in spontaneously hypertensive rat assessed as drop in mean systolic blood pressure at 30 mg/kg, po after 4 hrs by tail cuff method relative to vehicle-treated control; assay type: functional, Artery
Summary of the method: (§1)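 Dose-response run of the primary SHR protocol: rats aged 12–16 weeks, systolic BP of 170 mmHg or greater, five per dose. Oral doses of 100, 30, 10 and 3 mg/kg in 0.25% methylcellulose, redosed immediately after the 24-h reading. Tail-cuff systolic BP read predose and at 4, 24, 28 and 48 h. Mean drop from predose; Student's t test, p < 0.05.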

Rattus norvegicus [7] = assay: Antihypertensive activity in spontaneously hypertensive rat assessed as drop in mean systolic blood pressure at 30 mg/kg, po after 24 hrs by tail cuff method relative to vehicle-treated control; assay type: functional, Artery; summary of the method: as §1
Rattus norvegicus [8] = assay: Antihypertensive activity in spontaneously hypertensive rat assessed as drop in mean systolic blood pressure at 30 mg/kg, po followed by second dosing at 24 hrs measured after 28 hrs by tail cuff method relative to vehicle-treated control; assay type: functional, Artery; summary of the method: as §1
Rattus norvegicus [9] = assay: Antihypertensive activity in spontaneously hypertensive rat assessed as drop in mean systolic blood pressure at 30 mg/kg, po followed by second dosing at 24 hrs measured after 48 hrs by tail cuff method relative to vehicle-treated control; assay type: functional, Artery; summary of the method: as §1
Rattus norvegicus [10] = assay: Antihypertensive activity in spontaneously hypertensive rat assessed as drop in mean systolic blood pressure at 10 mg/kg, po after 4 hrs by tail cuff method relative to vehicle-treated control; assay type: functional; summary of the method: as §1
Rattus norvegicus [11] = assay: Antihypertensive activity in spontaneously hypertensive rat assessed as drop in mean systolic blood pressure at 10 mg/kg, po after 24 hrs by tail cuff method relative to vehicle-treated control; assay type: functional; summary of the method: as §1
Rattus norvegicus [12] = assay: Antihypertensive activity in spontaneously hypertensive rat assessed as drop in mean systolic blood pressure at 10 mg/kg, po followed by second dosing at 24 hrs measured after 28 hrs by tail cuff method relative to vehicle-treated control; assay type: functional; summary of the method: as §1
Rattus norvegicus [13] = assay: Antihypertensive activity in spontaneously hypertensive rat assessed as drop in mean systolic blood pressure at 10 mg/kg, po followed by second dosing at 24 hrs measured after 48 hrs by tail cuff method relative to vehicle-treated control; assay type: functional; summary of the method: as §1
Rattus norvegicus [14] = assay: Antihypertensive activity in spontaneously hypertensive rat assessed as mean heart rate at 100 mg/kg, po after 4 hrs by tail cuff method relative to vehicle-treated control; assay type: functional
Summary of the method: (§2)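 Heart rate by biotachometer in the SHR dose-response protocol: five rats per dose, oral doses of 100, 30, 10 and 3 mg/kg in 0.25% methylcellulose, second dose right after the 24-h reading. Mean heart rate recorded predose and at 4, 24, 28 and 48 h.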

Rattus norvegicus [15] = assay: Antihypertensive activity in spontaneously hypertensive rat assessed as mean heart rate at 100 mg/kg, po after 24 hrs by tail cuff method relative to vehicle-treated control; assay type: functional; summary of the method: as §2
Rattus norvegicus [16] = assay: Antihypertensive activity in spontaneously hypertensive rat assessed as mean heart rate at 100 mg/kg, po followed by second dosing at 24 hrs measured after 28 hrs by tail cuff method relative to vehicle-treated control; assay type: functional; summary of the method: as §2
Rattus norvegicus [17] = assay: Antihypertensive activity in spontaneously hypertensive rat assessed as mean heart rate at 100 mg/kg, po followed by second dosing at 24 hrs measured after 48 hrs by tail cuff method relative to vehicle-treated control; assay type: functional; summary of the method: as §2
Rattus norvegicus [18] = assay: Antihypertensive activity in spontaneously hypertensive rat assessed as mean heart rate at 30 mg/kg, po after 4 hrs by tail cuff method relative to vehicle-treated control; assay type: functional; summary of the method: as §2
Rattus norvegicus [19] = assay: Antihypertensive activity in spontaneously hypertensive rat assessed as mean heart rate at 30 mg/kg, po after 24 hrs by tail cuff method relative to vehicle-treated control; assay type: functional; summary of the method: as §2
Rattus norvegicus [20] = assay: Antihypertensive activity in spontaneously hypertensive rat assessed as mean heart rate at 30 mg/kg, po followed by second dosing at 24 hrs measured after 28 hrs by tail cuff method relative to vehicle-treated control; assay type: functional; summary of the method: as §2
Rattus norvegicus [21] = assay: Antihypertensive activity in spontaneously hypertensive rat assessed as mean heart rate at 30 mg/kg, po followed by second dosing at 24 hrs measured after 48 hrs by tail cuff method relative to vehicle-treated control; assay type: functional; summary of the method: as §2
Rattus norvegicus [22] = assay: Antihypertensive activity in spontaneously hypertensive rat assessed as mean heart rate at 10 mg/kg, po after 4 hrs by tail cuff method relative to vehicle-treated control; assay type: functional; summary of the method: as §2
Rattus norvegicus [23] = assay: Antihypertensive activity in spontaneously hypertensive rat assessed as mean heart rate at 10 mg/kg, po after 24 hrs by tail cuff method relative to vehicle-treated control; assay type: functional; summary of the method: as §2
Rattus norvegicus [24] = assay: Antihypertensive activity in spontaneously hypertensive rat assessed as mean heart rate at 10 mg/kg, po followed by second dosing at 24 hrs measured after 28 hrs by tail cuff method relative to vehicle-treated control; assay type: functional; summary of the method: as §2
Rattus norvegicus [25] = assay: Antihypertensive activity in spontaneously hypertensive rat assessed as mean heart rate at 10 mg/kg, po followed by second dosing at 24 hrs measured after 48 hrs by tail cuff method relative to vehicle-treated control; assay type: functional; summary of the method: as §2
Rattus norvegicus [26] = assay: Antihypertensive activity in spontaneously hypertensive rat assessed as mean heart rate at 3 mg/kg, po after 4 hrs by tail cuff method relative to vehicle-treated control; assay type: functional; summary of the method: as §2
Rattus norvegicus [27] = assay: Antihypertensive activity in spontaneously hypertensive rat assessed as mean heart rate at 3 mg/kg, po after 24 hrs by tail cuff method relative to vehicle-treated control; assay type: functional; summary of the method: as §2
Rattus norvegicus [28] = assay: Antihypertensive activity in spontaneously hypertensive rat assessed as mean heart rate at 3 mg/kg, po followed by second dosing at 24 hrs measured after 28 hrs by tail cuff method relative to vehicle-treated control; assay type: functional; summary of the method: as §2
Rattus norvegicus [29] = assay: Antihypertensive activity in spontaneously hypertensive rat assessed as mean heart rate at 3 mg/kg, po followed by second dosing at 24 hrs measured after 48 hrs by tail cuff method relative to vehicle-treated control; assay type: functional; summary of the method: as §2
Rattus norvegicus [30] = assay: Antihypertensive activity in spontaneously hypertensive rat assessed as drop in mean systolic blood pressure at 50 mg/kg, po after 4 hrs by tail cuff method relative to vehicle-treated control; assay type: functional, Artery
Summary of the method: (§3)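 Spontaneously hypertensive rats aged 12–16 weeks with systolic BP of 170 mmHg or greater, in groups of five. Dosed po as a solution or suspension in 0.25% methylcellulose at 5 mL/kg, with a second dose right after the 24-h reading. Tail-cuff systolic BP (capacitance transducer) was read predose as control, then at 4, 24, 28 and 48 h. Mean drop from predose; Student's t test, p < 0.05.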

Rattus norvegicus [31] = assay: Antihypertensive activity in spontaneously hypertensive rat assessed as drop in mean systolic blood pressure at 50 mg/kg, po after 24 hrs by tail cuff method relative to vehicle-treated control; assay type: functional, Artery; summary of the method: as §3
Rattus norvegicus [32] = assay: Antihypertensive activity in spontaneously hypertensive rat assessed as drop in mean systolic blood pressure at 50 mg/kg, po followed by second dosing at 24 hrs measured after 28 hrs by tail cuff method relative to vehicle-treated control; assay type: functional, Artery; summary of the method: as §3
Rattus norvegicus [33] = assay: Antihypertensive activity in spontaneously hypertensive rat assessed as drop in mean systolic blood pressure at 50 mg/kg, po followed by second dosing at 24 hrs measured after 48 hrs by tail cuff method relative to vehicle-treated control; assay type: functional, Artery; summary of the method: as §3

Row | SMILES | Activity (Rattus norvegicus [1]) | Activity (Rattus norvegicus [2]) | Activity (Rattus norvegicus [3]) | LD50 at 48 h [5] | Activity (Rattus norvegicus [6]) | Activity (Rattus norvegicus [7]) | Activity (Rattus norvegicus [8]) | Activity (Rattus norvegicus [9]) | Activity (Rattus norvegicus [18]) | Activity (Rattus norvegicus [19]) | Activity (Rattus norvegicus [20]) | Activity (Rattus norvegicus [21]) | Activity (Rattus norvegicus [22]) | Activity (Rattus norvegicus [23]) | Activity (Rattus norvegicus [24]) | Activity (Rattus norvegicus [25]) | Activity (Rattus norvegicus [26]) | Activity (Rattus norvegicus [27]) | Activity (Rattus norvegicus [28]) | Activity (Rattus norvegicus [29]) | further results
1 | Cl.O.O=C(NNc1nncc(-c2ccccc2)n1)C12CC3CC(CC(C3)C1)C2 | 42 mmHg | 70 mmHg | 46 mmHg | > 300 mg/kg | 20 mmHg | 12 mmHg | 18 mmHg | 11 mmHg | 410 bpm | 412 bpm | 380 bpm | 392 bpm | 468 bpm | 446 bpm | 428 bpm | 422 bpm | 445 bpm | 420 bpm | 418 bpm | 426 bpm | Activity (Rattus norvegicus [4]): 35 mmHg; Activity (Rattus norvegicus [10]; Artery): inactive; Activity (Rattus norvegicus [11]; Artery): inactive; Activity (Rattus norvegicus [12]; Artery): inactive; Activity (Rattus norvegicus [13]; Artery): inactive; Activity (Rattus norvegicus [14]): 446 bpm; Activity (Rattus norvegicus [15]): 428 bpm; Activity (Rattus norvegicus [16]): 442 bpm; Activity (Rattus norvegicus [17]): 458 bpm
2 | CC(=O)NNc1nncc(-c2cccc(Cl)c2)n1 | 20 mmHg | 23 mmHg | 50 mmHg | > 300 mg/kg | 16 mmHg | 14 mmHg | 19 mmHg | 19 mmHg | 400 bpm | 438 bpm | 460 bpm | 462 bpm | 458 bpm | 460 bpm | 448 bpm | 448 bpm | 422 bpm | 430 bpm | 436 bpm | 442 bpm | Activity (Rattus norvegicus [4]): 55 mmHg; Activity (Rattus norvegicus [10]; Artery): inactive; Activity (Rattus norvegicus [11]; Artery): inactive; Activity (Rattus norvegicus [12]; Artery): inactive; Activity (Rattus norvegicus [13]; Artery): inactive; Activity (Rattus norvegicus [14]): 478 bpm; Activity (Rattus norvegicus [15]): 482 bpm; Activity (Rattus norvegicus [16]): 482 bpm; Activity (Rattus norvegicus [17]): 490 bpm
3 | O=C(NNc1nncc(-c2ccc(Cl)c(Cl)c2)n1)C(F)(F)F | 30 mmHg | 29 mmHg | 35 mmHg | > 300 mg/kg | 18 mmHg | 18 mmHg | 18 mmHg | 16 mmHg | 444 bpm | 438 bpm | 435 bpm | 426 bpm | 412 bpm | 438 bpm | 448 bpm | 400 bpm | 430 bpm | 424 bpm | 428 bpm | 424 bpm | Activity (Rattus norvegicus [4]): 25 mmHg; Activity (Rattus norvegicus [10]): 16 mmHg; Activity (Rattus norvegicus [11]): 12 mmHg; Activity (Rattus norvegicus [12]): 17 mmHg; Activity (Rattus norvegicus [13]): 15 mmHg; Activity (Rattus norvegicus [14]): 472 bpm; Activity (Rattus norvegicus [15]): 462 bpm; Activity (Rattus norvegicus [16]): 438 bpm; Activity (Rattus norvegicus [17]): 438 bpm
4 | NNc1nncc(-c2ccccc2)n1 | – | – | – | 56 mg/kg | – | – | – | – | – | – | – | – | – | – | – | – | – | – | – | – | Activity (Rattus norvegicus [30]): 30 mmHg; Activity (Rattus norvegicus [31]): 43 mmHg; Activity (Rattus norvegicus [32]): 58 mmHg; Activity (Rattus norvegicus [33]): 60 mmHg
5 | Br.NCC(=O)NNc1nncc(-c2ccccc2)n1.O | – | – | – | 75 mg/kg | – | – | – | – | – | – | – | – | – | – | – | – | – | – | – | – | Activity (Rattus norvegicus [30]): 41 mmHg; Activity (Rattus norvegicus [31]): 35 mmHg; Activity (Rattus norvegicus [32]): 105 mmHg; Activity (Rattus norvegicus [33]): 91 mmHg
6 | NNc1nncc2ccccc12 [HYDRALAZINE] | – | – | – | 100 mg/kg | 88 mmHg | 60 mmHg | 47 mmHg | 14 mmHg | 492 bpm | 480 bpm | 496 bpm | 448 bpm | 504 bpm | 468 bpm | 428 bpm | 448 bpm | 448 bpm | 392 bpm | 444 bpm | 432 bpm | Activity (Rattus norvegicus [10]): 60 mmHg; Activity (Rattus norvegicus [11]): 38 mmHg; Activity (Rattus norvegicus [12]): 10 mmHg; Activity (Rattus norvegicus [13]): 10 mmHg
